The test system of the first data set is MT2. The data set can be described thus: Cytotoxicity in human MT2 cells after 4 day by XTT assay. Format: cell-based. To be noted: mt2, 96 h. The essentials: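 MT-2 cells (5 · 10^5/mL) were mixed with an equal volume of graded compound concentrations and incubated 4 days at 37 °C. XTT solution (1 mg/mL) containing 0.02 μM phenazine methosulphate was then added. After 4 h, absorbance at 450 nm was read.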
Consider `Cc1cc(C(O)C[N+](=O)[O-])cc(C)c1Oc1ccc(N)c(Nc2ccc(C#N)cc2)n1.Cl` (stereo not drawn), for which the CC50 worked out at 20600 nM.

In turn, `Cc1cc(/C=C/C(=O)O)cc(C)c1Oc1ccc([N+](=O)[O-])c(Nc2ccc(C#N)cc2)n1` yielded a CC50 of 34800 nM.

For the molecule `Cc1cc(/C=C/C(=O)O)cc(C)c1Oc1ccc(N)c(Nc2ccc(C#N)cc2)n1`, half-maximal cytotoxicity (CC50) was put at 15700 nM.

Turning to `CC(=O)/C=C/c1cc(C)c(Oc2ccc([N+](=O)[O-])c(Nc3ccc(C#N)cc3)n2)c(C)c1`, the CC50 is above 47900 nM.

Consider `CC(=O)CCc1cc(C)c(Oc2ccc(N)c(Nc3ccc(C#N)cc3)n2)c(C)c1`, for which the CC50 was 18400 nM.

`Cc1cc(/C=C/C#N)cc(C)c1Oc1ccc([N+](=O)[O-])c(Nc2ccc(C#N)cc2)n1` came in with a CC50 above 100000 nM.

Test system in a further data set: not listed separately
Briefly: Cytotoxicity in human TZM-bl cells after 4 day by XTT assay. To be noted: 96 h. Format: cell-based.
Consider `Cc1cc(C(O)C[N+](=O)[O-])cc(C)c1Oc1ccc(N)c(Nc2ccc(C#N)cc2)n1.Cl` (stereo not drawn), for which the CC50 turned out to be 7020 nM.

As to `Cc1cc(/C=C/C(=O)O)cc(C)c1Oc1ccc([N+](=O)[O-])c(Nc2ccc(C#N)cc2)n1`, half-maximal cytotoxicity (CC50) was put at 27800 nM.

`Cc1cc(/C=C/C(=O)O)cc(C)c1Oc1ccc(N)c(Nc2ccc(C#N)cc2)n1` gave a CC50 of 18000 nM.

With `CC(=O)/C=C/c1cc(C)c(Oc2ccc([N+](=O)[O-])c(Nc3ccc(C#N)cc3)n2)c(C)c1`, the CC50 is above 46700 nM.

In the case of `CC(=O)CCc1cc(C)c(Oc2ccc(N)c(Nc3ccc(C#N)cc3)n2)c(C)c1`, the midpoint of cytotoxicity, the CC50, lay at 9250 nM.

For `Cc1cc(/C=C/C#N)cc(C)c1Oc1ccc([N+](=O)[O-])c(Nc2ccc(C#N)cc2)n1`, the CC50 was above 48700 nM.

The test system of a further data set is Human immunodeficiency virus 1. Briefly: Antiviral activity against multidrug resistant HIV1 A17 containing reverse transcripatseK103N and Y181C mutation infected in human MT2 cells assessed as reduction in p24 antigen level after 4 days by ELISA. Format: functional, organism-based. To be noted: Human immunodeficiency virus 1, A17, MT2, 96 h. In a few lines:
(§1)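 MT-2 cells (10^4/well) were infected with 100 TCID50 virus in RPMI 1640 with 10% FBS, with or without graded compound concentrations, overnight. Supernatant was then replaced with compound-free medium. On day 4 post-infection, supernatant was mixed 1:1 with 5% Triton X-100 and p24 antigen was quantified by ELISA. Percent inhibition was converted to EC50 with CalcuSyn. Tested at least in triplicate.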
For `CC(=O)CCc1cc(C)c(Oc2ccc(N)c(Nc3ccc(C#N)cc3)n2)c(C)c1`, the EC50 was determined as 730 nM.

Take `Cc1cc(/C=C/C#N)cc(C)c1Oc1ccc([N+](=O)[O-])c(Nc2ccc(C#N)cc2)n1`: the EC50 was above 10000 nM.

The next data set relates to Human immunodeficiency virus 1. Briefly: Antiviral activity against multidrug resistant HIV1 RTMDR containing reverse transcriptase L74V, M41L, V106A and T215Y mutant infected in human TZM-bl cells after 4 days by luciferase reporter gene assay. In kind it is functional, organism-based. To be noted: Human immunodeficiency virus 1, RTMDR, 96 h.
In the case of `CC(=O)CCc1cc(C)c(Oc2ccc(N)c(Nc3ccc(C#N)cc3)n2)c(C)c1`, the midpoint of the response, the EC50, lay at 3.2 nM.

In turn, `Cc1cc(/C=C/C#N)cc(C)c1Oc1ccc([N+](=O)[O-])c(Nc2ccc(C#N)cc2)n1` came in with an EC50 of 14.8 nM.

For the next data set, the system named is Human immunodeficiency virus 1. The data set can be described thus: Resistance index, ratio of EC50 for multidrug resistant HIV1 RTMDR to EC50 for wild type HIV1 NL4-3. Format: functional.
Conditions: not given
Turning to `CC(=O)CCc1cc(C)c(Oc2ccc(N)c(Nc3ccc(C#N)cc3)n2)c(C)c1`, the Ratio EC50 amounted to 1.64.

Take `Cc1cc(/C=C/C#N)cc(C)c1Oc1ccc([N+](=O)[O-])c(Nc2ccc(C#N)cc2)n1`: the Ratio EC50 is 1.85.

Test system in a further data set: not listed separately
Briefly: Selectivity index, ratio of CC50 for human TZM-bl cells to EC50 for HIV1 NL4-3. Format: toxicity, cell-based. To be noted: tzm-bl.
As to `Cc1cc(C(O)C[N+](=O)[O-])cc(C)c1Oc1ccc(N)c(Nc2ccc(C#N)cc2)n1.Cl` (stereo not drawn), the “Ratio CC50/EC50” value came to 695.

For the molecule `CC(=O)CCc1cc(C)c(Oc2ccc(N)c(Nc3ccc(C#N)cc3)n2)c(C)c1`, the “Ratio CC50/EC50” value amounted to 4744.

Consider `Cc1cc(/C=C/C#N)cc(C)c1Oc1ccc([N+](=O)[O-])c(Nc2ccc(C#N)cc2)n1`, for which the “Ratio CC50/EC50” value is given as above 6082.

A further data set has as its system Human immunodeficiency virus 1. Briefly: Antiviral activity against HIV1 3B infected in human MT2 cells assessed as reduction in p24 antigen level after 4 days by ELISA. Format: functional, organism-based. The settings on record: Human immunodeficiency virus 1, 3B, MT2, 96 h; read-out: EC50. The essentials:
as §1
Take `Cc1cc(C(O)C[N+](=O)[O-])cc(C)c1Oc1ccc(N)c(Nc2ccc(C#N)cc2)n1.Cl` (stereo not drawn): the EC50 amounted to 68 nM.

For `Cc1cc(/C=C/C(=O)O)cc(C)c1Oc1ccc([N+](=O)[O-])c(Nc2ccc(C#N)cc2)n1`, the EC50 was 8120 nM.

Turning to `Cc1cc(/C=C/C(=O)O)cc(C)c1Oc1ccc(N)c(Nc2ccc(C#N)cc2)n1`, the EC50 came to 630 nM.

As for `CC(=O)/C=C/c1cc(C)c(Oc2ccc([N+](=O)[O-])c(Nc3ccc(C#N)cc3)n2)c(C)c1`, the EC50 was 608 nM.

`CC(=O)CCc1cc(C)c(Oc2ccc(N)c(Nc3ccc(C#N)cc3)n2)c(C)c1`: the concentration for a half-maximal effect (EC50) is 55 nM.

`Cc1cc(/C=C/C#N)cc(C)c1Oc1ccc([N+](=O)[O-])c(Nc2ccc(C#N)cc2)n1`: the EC50 came out at 49 nM.

Another data set concerns Human immunodeficiency virus 1. Briefly: Resistance index, ratio of EC50 for multidrug resistant HIV1 A17 to EC50 for wild type HIV1 3B. Format: functional.
Conditions: not given
For the molecule `CC(=O)CCc1cc(C)c(Oc2ccc(N)c(Nc3ccc(C#N)cc3)n2)c(C)c1`, the Ratio EC50 was found to be 13.

For `Cc1cc(/C=C/C#N)cc(C)c1Oc1ccc([N+](=O)[O-])c(Nc2ccc(C#N)cc2)n1`, the Ratio EC50 was above 204.

The subject of the next data set is Human immunodeficiency virus 1. Briefly: Antiviral activity against HIV1 NL4-3 infected in human TZM-bl cells after 2 days by luciferase reporter gene assay. The settings on record: Human immunodeficiency virus 1, NL4-3, TZM-bl, 48 h; read-out: EC50.
On to `Cc1cc(C(O)C[N+](=O)[O-])cc(C)c1Oc1ccc(N)c(Nc2ccc(C#N)cc2)n1.Cl` (stereo not drawn), for which the EC50 is 10.1 nM.

For `Cc1cc(/C=C/C(=O)O)cc(C)c1Oc1ccc([N+](=O)[O-])c(Nc2ccc(C#N)cc2)n1`, the EC50 came out at 14900 nM.

For the molecule `Cc1cc(/C=C/C(=O)O)cc(C)c1Oc1ccc(N)c(Nc2ccc(C#N)cc2)n1`, the EC50 was 600 nM.

Regarding `CC(=O)/C=C/c1cc(C)c(Oc2ccc([N+](=O)[O-])c(Nc3ccc(C#N)cc3)n2)c(C)c1`, the concentration for a half-maximal effect (EC50) worked out at 24.4 nM.

On to `CC(=O)CCc1cc(C)c(Oc2ccc(N)c(Nc3ccc(C#N)cc3)n2)c(C)c1`, for which the EC50 is 1.95 nM.

Turning to `Cc1cc(/C=C/C#N)cc(C)c1Oc1ccc([N+](=O)[O-])c(Nc2ccc(C#N)cc2)n1`, the EC50 is 8 nM.

Test system in another data set: not listed separately
Briefly: Selectivity index, ratio of CC50 for human MT2 cells to EC50 for HIV1 3B. Format: toxicity, cell-based. The settings on record: MT2 cells, read-out: Ratio CC50/EC50. In a few lines:
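SI = CC50/EC50 (p24 ELISA). XTT (1 mg/mL) containing 0.02 μM PMS was added for 4 h, then absorbance was read at 450 nm. CC50 was calculated with CalcuSyn.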
With `CC(=O)CCc1cc(C)c(Oc2ccc(N)c(Nc3ccc(C#N)cc3)n2)c(C)c1`, the selectivity ratio was determined as 1840.

The data set is the same for the next values; noted with them: mt2.
In the case of `Cc1cc(C(O)C[N+](=O)[O-])cc(C)c1Oc1ccc(N)c(Nc2ccc(C#N)cc2)n1.Cl` (stereo not drawn), the “Ratio CC50/EC50” value was 303.

In the case of `Cc1cc(/C=C/C#N)cc(C)c1Oc1ccc([N+](=O)[O-])c(Nc2ccc(C#N)cc2)n1`, the “Ratio CC50/EC50” value is recorded as above 2041.
